For assay [1], the system named is CCRF-CEM. Kind of assay: Inhibitory activity against HIV-2 in CEM cell culture. The format is functional, cell-based. The following applies: Homo sapiens.
The subject of assay [2] is MT4. Nature of the assay: Inhibitory activity against HIV-2 in MT-4 cell culture. The following applies: Homo sapiens. It is filed as functional, cell-based.
Assay [3] relates to CCRF-CEM. Nature of the assay: Inhibitory activity against HIV-1 in CEM cell culture. The format is functional, cell-based. The conditions noted are these: Homo sapiens. Summed up: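 CEM cells at about 200000-300000 cells/mL infected with HIV-1 (IIIB), then added to serial dilutions of compound. After 4 days at 37 °C, syncytium formation was scored by microscopy.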
Assay [4] relates to MT4. Nature of the assay: Inhibitory activity against HIV-1 in MT-4 cell culture. The conditions noted are these: Homo sapiens. The format is functional, cell-based. Summed up: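 MT-4 cells at about 200000-300000 cells/mL infected with HIV-1 (IIIB) and incubated with serial compound dilutions for 5 days at 37 °C. Viable cells were counted by trypan blue exclusion.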
The target of assay [5] is Human immunodeficiency virus type 1 reverse transcriptase (Human immunodeficiency virus 1, UniProt Q72547). Nature of the assay: Inhibitory activity against wild-type HIV-1 reverse transcriptase.
Assay [6] addresses Human immunodeficiency virus type 1 reverse transcriptase (Human immunodeficiency virus 1, UniProt Q72547, R172A). Kind of assay: Inhibitory activity against R172A mutant reverse transcriptase.
Assay [7] addresses Human immunodeficiency virus type 1 reverse transcriptase (Human immunodeficiency virus 1, UniProt Q72547, E138K). Kind of assay: Inhibitory activity against E138K mutant reverse transcriptase.

With `Cc1cn([C@@H]2O[C@H](CO[Si](C)(C)C(C)(C)C)[C@@]3(OS(=O)(=O)C=C3N)[C@H]2O[Si](C)(C)C(C)(C)C)c(=O)n(C)c1=O`, the EC50 (commonly the midpoint of the concentration-response curve) in assay [1] was above 200000 nM; in assay [2] it was above 200000 nM; in assay [3] it was 60 nM; in assay [4], 50 nM.
Consider `Cc1cn([C@@H]2O[C@H](CO[Si](C)(C)C(C)(C)C)[C@@]3(OS(=O)(=O)C=C3N)[C@H]2O[Si](C)(C)C(C)(C)C)c(=O)[nH]c1=S`, for which the EC50 was above 2000 nM in assay [1], above 10000 nM in assay [2], 170 nM in assay [3] and 170 nM in assay [4].
For `CC(C)=CCOc1cc(NC(=S)c2ccoc2C)ccc1Cl` [UC 781], the results for the IC50 in assay [5], in assay [6] and in assay [7] were 23.8 nM, 20.8 nM and 226 nM, respectively.
In the case of `CC1=CNC(=O)N([C@@H]2O[C@H](CO[Si](C)(C)C(C)(C)C)[C@@]3(OS(=O)(=O)C=C3N)[C@H]2O[Si](C)(C)C(C)(C)C)C1`, the EC50 in assay [1] is above 10000 nM; in assay [2] it was above 10000 nM; in assay [3] it was 120 nM; in assay [4], 230 nM.
In the case of `CC1=CN([C@@H]2O[C@H](CO[Si](C)(C)C(C)(C)C)[C@@]3(OS(=O)(=O)C=C3N)[C@H]2O[Si](C)(C)C(C)(C)C)C(=O)NC1`, the EC50 was above 2000 nM in assay [1], above 10000 nM in assay [2], 100 nM in assay [3] and 200 nM in assay [4].
As to `Cc1cn([C@@H]2O[C@H](CO[Si](C)(C)C(C)(C)C)[C@@]3(OS(=O)(=O)C=C3N)[C@H]2O[Si](C)(C)C(C)(C)C)c(=O)n(CCCO)c1=O`, the EC50 is above 2000 nM in assay [1], above 2000 nM in assay [2], 10 nM in assay [3] and 30 nM in assay [4].
Consider `Cc1cn([C@@H]2O[C@H](CO[Si](C)(C)C(C)(C)C)C3(OS(=O)(=O)C=C3N)[C@H]2O[Si](C)(C)C(C)(C)C)c(=O)[nH]c1=O` (stereo partly drawn), for which the EC50 in assay [1] and in assay [2] was above 20000 nM in each case. In addition, the IC50 (as a rule, the concentration that gives 50% inhibition) in assay [5] was 6100 nM; in assay [6] it was 627 nM; in assay [7], above 848000 nM.

Source of the values: ChEMBL document CHEMBL1134768, “Identification of a putative binding site for [2',5'-bis-O-(tert-butyldimethylsilyl)-beta-D-ribofuranosyl]-3'-spiro-5''-(4''-amino-1'',2''-oxathiole-2'',2''-dioxide)thymine (TSAO) derivatives at the p51-p66 interface of HIV-1 reverse transcriptase” (J Med Chem, 2001).
